Data set [1] concerns Mycobacterium tuberculosis. The data set is described as follows: Antitubercular activity against Mycobacterium tuberculosis H37Ra assessed as bacterial growth inhibition by MABA. In kind it is functional. Summed up:
(§1)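 Whole-cell growth inhibition of Mycobacterium bovis and M. tuberculosis H37Ra, read quantitatively by Microplate Alamar Blue Assay (alamar blue reagent). Compounds were tested across 1 to 100 µg/ml. Activity was expressed as MIC50 (µg/ml) from this concentration series.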
A general note: The colour change of resazurin is a common sign of viable cells or microbes.

Data set [2] is described as follows: Cytotoxicity against human MRC5 cells assessed as reduction in cell viability by MTT assay. In kind it is cell-based. Summed up: (§2)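 Viability read by the standard formazan (MTT) method. CC50 is the concentration giving a 50% decrease in cell viability, reported in µM as CC50±SD.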
A general note: Tetrazolium assays rely on reduction of a dye to a coloured formazan, in cell work by metabolically active cells.

Data set [3] relates to Mycobacterium tuberculosis. The experiment in a line: Antitubercular activity against Mycobacterium tuberculosis H37Ra assessed as bacterial growth inhibition at 50 to 100 ug/ml by MABA relative to control. In kind it is functional.
Data set [4] in a line: Cytotoxicity against African green monkey Vero cells assessed as reduction in cell viability by MTT assay. In kind it is cell-based. To be noted: chlorocebus sabaeus. Summed up: as §2
The nature of data set [5]: Cytotoxicity against human A549 cells assessed as reduction in cell viability by MTT assay. In kind it is cell-based. Summed up:
as §2

Data set [6] relates to Mycobacterium tuberculosis. The experiment in a line: Antitubercular activity against Mycobacterium tuberculosis H37Ra assessed as bacterial growth inhibition at 1 to 5 ug/ml by MABA relative to control. In kind it is functional.
Data set [7] relates to Mycobacterium tuberculosis. The data set is described as follows: Antitubercular activity against Mycobacterium tuberculosis H37Ra assessed as bacterial growth inhibition at 100 ug/ml by MABA relative to control. In kind it is functional. To be noted: read-out: GI.
Data set [8] has as its system Mycobacterium tuberculosis. The data set is described as follows: Antitubercular activity against Mycobacterium tuberculosis H37Ra assessed as bacterial growth inhibition by MABA relative to control. In kind it is functional. Summed up:
as §1

Data set [9] has as its system Mycobacterium tuberculosis. The data set is described as follows: Antitubercular activity against Mycobacterium tuberculosis H37Ra assessed as bacterial growth inhibition at 10 ug/ml by MABA relative to control. In kind it is functional. To be noted: read-out: GI.
The test system of data set [10] is Mycobacterium tuberculosis. The experiment in a line: Antitubercular activity against Mycobacterium tuberculosis H37Ra assessed as bacterial growth inhibition at 50 ug/ml by MABA relative to control. In kind it is functional. To be noted: read-out: GI.
In data set [11] the test system is Mycobacterium tuberculosis. The data set is described as follows: Antitubercular activity against Mycobacterium tuberculosis H37Ra assessed as bacterial growth inhibition at 25 ug/ml by MABA relative to control. In kind it is functional. To be noted: read-out: GI.
Data set [12] relates to Mycobacterium tuberculosis. The experiment in a line: Antitubercular activity against Mycobacterium tuberculosis H37Ra assessed as bacterial growth inhibition at 5 ug/ml by MABA relative to control. In kind it is functional. To be noted: read-out: GI.
Data set [13] deals with Mycobacterium tuberculosis. The experiment in a line: Antitubercular activity against Mycobacterium tuberculosis H37Ra assessed as bacterial growth inhibition at 1 ug/ml by MABA relative to control. In kind it is functional. To be noted: read-out: GI.

Each structure is given as a SMILES string. In brackets after ≈: the same amount, converted by molar mass.

What is called MIC50 is an inhibitory concentration at the 50% level, which refers to growth in some studies and to a panel of isolates in others. The term CC50 denotes the concentration at which the toxic effect on the cells reaches its halfway point.

Take `O=c1[nH]cc(C#Cc2ccccc2)c(=O)[nH]1`: the MIC50 in [1] was 18.2 µg/mL (≈ 85.8 µM). The CC50 in data set [2] was 75.1 µM; in [4] it was 254 µM; in data set [5], 248 µM. Besides, the “growth inhibition (GI)” value in data set [3] turned out to be 90%.
As to `O=c1[nH]cc(C#CC2CCCCC2)c(=O)[nH]1`, in data set [6], the “growth inhibition (GI)” value is listed as 50%. The MIC50 in [1] came to 2.8 µg/mL (≈ 12.8 µM). Moreover, the figures for the CC50 in [2], in [4] and in [5] were 62.8 µM, 247 µM and 245 µM, respectively. Further, the inhibition of growth at 100 µg/mL in data set [7] is 90%.
For the compound `CCCCCCC#Cc1c[nH]c(=O)[nH]c1=O`, the CC50 was found to be 94.9 µM in data set [2], 250 µM in data set [4] and 249 µM in data set [5]. Besides, the “growth inhibition (GI)” value in data set [8] stood at 0%.
On to `O=c1[nH]c(=O)n([C@@H]2O[C@H](CO)[C@@H](O)[C@H]2O)cc1C#CC1CC1`, for which the “growth inhibition (GI)” value in [6] was found to be 50%. Also, the inhibition of growth at 10 µg/mL in data set [9] was determined as 70%. The figures for the CC50 in [2], in data set [4] and in [5] were 24.2 µM, 133 µM and 115 µM, respectively. Further, the inhibition of growth at 100 µg/mL in data set [7] came out at 90%.
`CCCCCCC#Cc1cn([C@@H]2O[C@H](CO)[C@@H](O)[C@H]2O)c(=O)[nH]c1=O`: the inhibition of growth at 10 µg/mL in data set [9] worked out at 0%. The MIC50 in data set [1] was under 50 µg/mL. Also, the values for the CC50 in data set [2], in [4] and in data set [5] were 15.7 µM, 111 µM and 87.2 µM, respectively. Besides, the inhibition of growth at 100 µg/mL in [7] turned out to be 90%.
Turning to `CC#Cc1c[nH]c(=O)[nH]c1=O`, the figures for the CC50 in data set [2], in data set [4] and in data set [5] were 117 µM, 262 µM and 256 µM, respectively. Also, the “growth inhibition (GI)” value in data set [8] is 0%.
The like results for `CCC#Cc1c[nH]c(=O)[nH]c1=O` were, in that order, 120 µM, 263 µM, 253 µM and 0%.
On to `O=c1[nH]c(=O)n([C@@H]2O[C@H](CO)[C@@H](O)[C@H]2O)cc1C#CC(O)c1ccccc1` (stereo not given in full), for which, in data set [6], the “growth inhibition (GI)” value turned out to be 100%. Besides, the MIC50 in [1] stood at 1.1 µg/mL (≈ 2.94 µM). For the same compound, the CC50 in data set [2] came to 0.9 µM; in [4], 65.4 µM; in [5], 34.2 µM.
As for `CCCCC#Cc1c[nH]c(=O)[nH]c1=O`, the CC50 was determined as 113 µM in [2], 253 µM in data set [4] and 250 µM in data set [5]. Moreover, the “growth inhibition (GI)” value in data set [8] was determined as 0%.
On to `O=c1[nH]cc(C#CC2CC2)c(=O)[nH]1`, for which the MIC50 in data set [1] is 5.2 µg/mL (≈ 29.5 µM). Besides, the figures for the CC50 in data set [2], in [4] and in [5] were 101 µM, 252 µM and 251 µM, respectively. For the same compound, the inhibition of growth at 100 µg/mL in data set [7] came to 90%. Besides, the inhibition of growth at 50 µg/mL in data set [10] stood at 70%.
Consider `O=c1[nH]c(=O)n([C@@H]2O[C@H](CO)[C@@H](O)[C@H]2O)cc1C#Cc1ccccc1`, for which the “growth inhibition (GI)” value came to 50% in [6] and 90% in data set [3]. The inhibition of growth at 10 µg/mL in [9] worked out at 70%. Also, the MIC50 in data set [1] came out at 3.2 µg/mL (≈ 9.29 µM). The CC50 is 1.2 µM in [2], 78.4 µM in data set [4] and 42.5 µM in data set [5].
On to `CCCCC#Cc1cn([C@@H]2O[C@H](CO)[C@@H](O)[C@H]2O)c(=O)[nH]c1=O`, for which the inhibition of growth at 10 µg/mL in [9] worked out at 10%. For the same compound, in [1], the MIC50 came to 50 µg/mL (≈ 154 µM). The CC50 was 11.6 µM in data set [2], 103 µM in data set [4] and 83.2 µM in data set [5]. Besides, the inhibition of growth at 100 µg/mL in [7] was determined as 90%. In addition, the inhibition of growth at 50 µg/mL in data set [10] came to 50%.
Turning to `C[Si](C)(C)C#Cc1c[nH]c(=O)[nH]c1=O`, the MIC50 in data set [1] was found to be 100 µg/mL (≈ 480 µM). Also, the CC50 in data set [2] is 124 µM; in data set [4], 270 µM; in [5], 268 µM. In data set [7], the inhibition of growth at 100 µg/mL turned out to be 50%.
For `O=c1[nH]cc(C#CC(O)c2ccccc2)c(=O)[nH]1` (stereo not given), the “growth inhibition (GI)” value was found to be 50% in [6] and 90% in [3]. Moreover, in [9], the inhibition of growth at 10 µg/mL worked out at 75%. Also, the MIC50 in data set [1] is 2.9 µg/mL (≈ 12 µM). Besides, the CC50 came to 38.4 µM in [2], 242 µM in data set [4] and 237 µM in data set [5].
Take `O=c1[nH]c(=O)n([C@@H]2O[C@H](CO)[C@@H](O)[C@H]2O)cc1C#CC1CCCCC1`: the “growth inhibition (GI)” value in data set [6] came out at 10%. The MIC50 in data set [1] came to 18.9 µg/mL (≈ 53.9 µM). In addition, the CC50 in data set [2] turned out to be 36.8 µM; in data set [4] it was 148 µM; in data set [5], 127 µM. In addition, the inhibition of growth at 25 µg/mL in data set [11] was found to be 55%. In addition, in data set [10], the inhibition of growth at 50 µg/mL came to 70%.
As for `N[C@@H]1CONC1=O` [CYCLOSERINE], the inhibition of growth at 10 µg/mL in data set [9] is 67%. Besides, the MIC50 in [1] is 5.2 µg/mL (≈ 50.9 µM). In addition, the inhibition of growth at 5 µg/mL in data set [12] was determined as 50%.
As to `NNC(=O)c1ccncc1` [ISONIAZID], the inhibition of growth at 1 µg/mL in data set [13] is 100%. Further, the MIC50 in data set [1] is 0.8 µg/mL (≈ 5.83 µM).
The like results for `CO[C@H]1/C=C/O[C@@]2(C)Oc3c(C)c(O)c4c(O)c(c(/C=N/N5CCN(C)CC5)c(O)c4c3C2=O)NC(=O)/C(C)=C\C=C\[C@H](C)[C@H](O)[C@@H](C)[C@@H](O)[C@@H](C)[C@H](OC(C)=O)[C@@H]1C` [RIFAMPIN] were, in that order, 100% and 0.7 µg/mL (≈ 0.851 µM).

Values taken from ChEMBL document CHEMBL4622950, “The synthesis and antituberculosis activity of 5-alkynyl uracil derivatives” (Bioorg Med Chem Lett, 2020).
